Laboratory results from ChEMBL document CHEMBL1938268, “Synthesis, characterization and in vitro biological evaluation of some novel diarylsulfonylureas as potential cytotoxic and antimicrobial agents” (Bioorg Med Chem Lett, 2012).
≈ marks a conversion by molar mass, not a printed value.

Assays:
[1] = system: Bacillus subtilis; experiment: Antibacterial activity against Bacillus subtilis NCIM 2063 after 24 hrs by agar well diffusion assay; assay type: functional; details: NCIM 2063, 24 h
Method in brief: (§1)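 Agar well diffusion per NCCLS; NCIM standard strains. Nutrient agar seeded with 0.1 mL bacterial suspension in sterile 0.85% saline at 10⁵ CFU/mL. Plates in triplicate, 37 0.5 °C, 24 h. MIC taken as lowest concentration giving complete growth inhibition.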

[2] = system: Micrococcus luteus; experiment: Antibacterial activity against Micrococcus luteus NCIM 2155 after 24 hrs by agar well diffusion assay; assay type: functional; details: NCIM 2155, 24 h; method in brief: as §1
[3] = Toxicity against Brine shrimp nauplii after 24 hrs; assay type: organism-based; details: artemia salina, in vivo; read-out: ED50
Method in brief: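 Artemia salina nauplii hatched 38 h in sterile brine (sea salt 38 g/L, pH 8.5) under aeration; 10 nauplii per vial exposed to graded compound concentrations in 5 mL final volume, 37 °C, 24 h under incandescent light. Survivors counted; percent lethality versus vehicle-treated controls; ED50 from probit analysis; podophyllotoxin positive control.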

[4] = system: Pseudomonas aeruginosa; experiment: Antibacterial activity against Pseudomonas aeruginosa NCIM 2036 after 24 hrs by agar well diffusion assay; assay type: functional; details: NCIM 2036, 24 h; method in brief: as §1
[5] = system: Bacillus pumilus; experiment: Antibacterial activity against Bacillus pumilus NCIM 2327 after 24 hrs by agar well diffusion assay; details: NCIM 2327, 24 h
[6] = system: Klebsiella pneumoniae; experiment: Antibacterial activity against Klebsiella pneumoniae NCIM 5082 after 24 hrs by agar well diffusion assay; assay type: functional; details: NCIM 5082, 24 h; method in brief: as §1
[7] = system: Proteus vulgaris; experiment: Antibacterial activity against Proteus vulgaris NCIM 2813 after 24 hrs by agar well diffusion assay; assay type: functional; details: NCIM 2813, 24 h; method in brief: as §1
[8] = system: Escherichia coli; experiment: Antibacterial activity against Escherichia coli NCIM 2065 after 24 hrs by agar well diffusion assay; assay type: functional; details: NCIM 2065, 24 h; method in brief: as §1
[9] = system: Penicillium chrysogenum; experiment: Antifungal activity against Penicillium chrysogenum NCIM 738 after 48 hrs by agar well diffusion assay; assay type: functional; details: NCIM 738, 48 h
Method in brief: (§2)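 Fungal spore suspensions in sterile distilled water set to final 10⁶ CFU/mL; 0.1 mL spread on Potato-Dextrose-Agar. NCCLS agar well diffusion with NCIM standard strains: 6 mm wells given 0.1 mL compound diluted in 1% DMSO, final 16 to 512 µg/mL. Triplicate plates held 48 h at 28 0.2 °C. MIC is lowest concentration fully inhibiting growth.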

[10] = system: Candida albicans; experiment: Antifungal activity against Candida albicans NCIM 3102 after 48 hrs by agar well diffusion assay; assay type: functional; details: NCIM 3102, 48 h; method in brief: as §2
[11] = system: Aspergillus oryzae; experiment: Antifungal activity against Aspergillus oryzae NCIM 643 after 48 hrs by agar well diffusion assay; assay type: functional; details: NCIM 643, 48 h; method in brief: as §2
[12] = system: Aspergillus niger; experiment: Antifungal activity against Aspergillus niger NCIM 548 after 48 hrs by agar well diffusion assay; assay type: functional; details: NCIM 548, 48 h; method in brief: as §2
[13] = system: Staphylococcus aureus; experiment: Antibacterial activity against Staphylococcus aureus NCIM 2079 after 24 hrs by agar well diffusion assay; assay type: functional; details: NCIM 2079, 24 h; method in brief: as §1

Row | Compound | MIC [1] | MIC [2] | LC50 at 24 h [3] | MIC [4] | MIC [5] | MIC [6] | MIC [7] | MIC [8] | MIC [9] | MIC [10] | MIC [11] | MIC [12] | MIC [13]
1 | Cc1ccc(S(=O)(=O)NC(=O)Nc2ccccc2C(=O)/C=C/c2ccccc2)cc1 | 512 mg/L (≈ 1220 µM) | 512 mg/L (≈ 1220 µM) | 25 mg/L (≈ 59.5 µM) | 512 mg/L (≈ 1220 µM) | 512 mg/L (≈ 1220 µM) | 512 mg/L (≈ 1220 µM) | 512 mg/L (≈ 1220 µM) | 512 mg/L (≈ 1220 µM) | 512 mg/L (≈ 1220 µM) | 512 mg/L (≈ 1220 µM) | 512 mg/L (≈ 1220 µM) | 512 mg/L (≈ 1220 µM) | 512 mg/L (≈ 1220 µM)
2 | Cc1ccc(/C=C/C(=O)c2ccccc2NC(=O)NS(=O)(=O)c2ccc(C)cc2)cc1 | 256 mg/L (≈ 589 µM) | 256 mg/L (≈ 589 µM) | 15.3 mg/L (≈ 35.2 µM) | 256 mg/L (≈ 589 µM) | 256 mg/L (≈ 589 µM) | 256 mg/L (≈ 589 µM) | 256 mg/L (≈ 589 µM) | 256 mg/L (≈ 589 µM) | 256 mg/L (≈ 589 µM) | 256 mg/L (≈ 589 µM) | 256 mg/L (≈ 589 µM) | 256 mg/L (≈ 589 µM) | 128 mg/L (≈ 295 µM)
3 | Cc1ccc(S(=O)(=O)NC(=O)Nc2ccccc2C(=O)/C=C/c2ccc(N(C)C)cc2)cc1 | 64 mg/L (≈ 138 µM) | 128 mg/L (≈ 276 µM) | 38.1 mg/L (≈ 82.2 µM) | 64 mg/L (≈ 138 µM) | 64 mg/L (≈ 138 µM) | 128 mg/L (≈ 276 µM) | 128 mg/L (≈ 276 µM) | 64 mg/L (≈ 138 µM) | 256 mg/L (≈ 552 µM) | 128 mg/L (≈ 276 µM) | 256 mg/L (≈ 552 µM) | 256 mg/L (≈ 552 µM) | 64 mg/L (≈ 138 µM)
4 | COc1cccc(/C=C/C(=O)c2ccccc2NC(=O)NS(=O)(=O)c2ccc(C)cc2)c1 | 128 mg/L (≈ 284 µM) | 128 mg/L (≈ 284 µM) | 23.2 mg/L (≈ 51.4 µM) | 128 mg/L (≈ 284 µM) | 128 mg/L (≈ 284 µM) | 128 mg/L (≈ 284 µM) | 128 mg/L (≈ 284 µM) | 128 mg/L (≈ 284 µM) | 128 mg/L (≈ 284 µM) | 128 mg/L (≈ 284 µM) | 128 mg/L (≈ 284 µM) | 128 mg/L (≈ 284 µM) | 128 mg/L (≈ 284 µM)
5 | COc1ccc(/C=C/C(=O)c2ccccc2NC(=O)NS(=O)(=O)c2ccc(C)cc2)cc1 | 64 mg/L (≈ 142 µM) | 128 mg/L (≈ 284 µM) | 28.1 mg/L (≈ 62.4 µM) | 64 mg/L (≈ 142 µM) | 128 mg/L (≈ 284 µM) | 128 mg/L (≈ 284 µM) | 128 mg/L (≈ 284 µM) | 128 mg/L (≈ 284 µM) | 128 mg/L (≈ 284 µM) | 128 mg/L (≈ 284 µM) | 128 mg/L (≈ 284 µM) | 128 mg/L (≈ 284 µM) | 128 mg/L (≈ 284 µM)
6 | COc1ccc(/C=C/C(=O)c2ccccc2NC(=O)NS(=O)(=O)c2ccc(C)cc2)cc1OC | 32 mg/L (≈ 66.6 µM) | 128 mg/L (≈ 266 µM) | 12.9 mg/L (≈ 26.8 µM) | 32 mg/L (≈ 66.6 µM) | 64 mg/L (≈ 133 µM) | 128 mg/L (≈ 266 µM) | 128 mg/L (≈ 266 µM) | 64 mg/L (≈ 133 µM) | 128 mg/L (≈ 266 µM) | 128 mg/L (≈ 266 µM) | 128 mg/L (≈ 266 µM) | 128 mg/L (≈ 266 µM) | 64 mg/L (≈ 133 µM)
7 | COc1ccc(/C=C/C(=O)c2ccccc2NC(=O)NS(=O)(=O)c2ccc(C)cc2)c(OC)c1 | 32 mg/L (≈ 66.6 µM) | 128 mg/L (≈ 266 µM) | 16 mg/L (≈ 33.4 µM) | 32 mg/L (≈ 66.6 µM) | 32 mg/L (≈ 66.6 µM) | 128 mg/L (≈ 266 µM) | 128 mg/L (≈ 266 µM) | 32 mg/L (≈ 66.6 µM) | 128 mg/L (≈ 266 µM) | 128 mg/L (≈ 266 µM) | 128 mg/L (≈ 266 µM) | 128 mg/L (≈ 266 µM) | 32 mg/L (≈ 66.6 µM)
8 | Cc1ccc(S(=O)(=O)NC(=O)Nc2ccccc2C(=O)/C=C/c2ccccc2O)cc1 | 512 mg/L (≈ 1170 µM) | 256 mg/L (≈ 586 µM) | 32.3 mg/L (≈ 74.1 µM) | 512 mg/L (≈ 1170 µM) | 512 mg/L (≈ 1170 µM) | 256 mg/L (≈ 586 µM) | 256 mg/L (≈ 586 µM) | 512 mg/L (≈ 1170 µM) | 256 mg/L (≈ 586 µM) | 256 mg/L (≈ 586 µM) | 256 mg/L (≈ 586 µM) | 256 mg/L (≈ 586 µM) | 256 mg/L (≈ 586 µM)
9 | Cc1ccc(S(=O)(=O)NC(=O)Nc2ccccc2C(=O)/C=C/c2cccc(O)c2)cc1 | 512 mg/L (≈ 1170 µM) | 512 mg/L (≈ 1170 µM) | 39.3 mg/L (≈ 89.9 µM) | 512 mg/L (≈ 1170 µM) | 512 mg/L (≈ 1170 µM) | 512 mg/L (≈ 1170 µM) | 512 mg/L (≈ 1170 µM) | 512 mg/L (≈ 1170 µM) | 512 mg/L (≈ 1170 µM) | 512 mg/L (≈ 1170 µM) | 512 mg/L (≈ 1170 µM) | 512 mg/L (≈ 1170 µM) | 512 mg/L (≈ 1170 µM)
10 | CC(=O)N1CCN(c2ccc(OCC3COC(Cn4ccnc4)(c4ccc(Cl)cc4Cl)O3)cc2)CC1 (configuration not stated) [KETOCONAZOLE] |  |  |  |  |  |  |  |  | 16 mg/L (≈ 30.1 µM) | 16 mg/L (≈ 30.1 µM) | 16 mg/L (≈ 30.1 µM) | 16 mg/L (≈ 30.1 µM) | 
11 | COc1cc([C@@H]2c3cc4c(cc3[C@H](O)[C@H]3COC(=O)[C@H]23)OCO4)cc(OC)c1OC [PODOFILOX] |  |  | 3.61 mg/L (≈ 8.71 µM) |  |  |  |  |  |  |  |  |  | 
